High-throughput results from PubChem BioAssay.
Sampled rows, rich in hits. Any-hit rate of the full collection: about 11%.
S1P3 agonist: agonists of human S1P3 receptor. AID 373. activation, % at 4.5 µM. Q99500. S1P3 NFAT-BLA reporter cells, agonism, FRET ratio; relative to 1 µM S1P, basal subtracted. 0.1% of 60,000 active;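 active = activation above the screen-wide mean plus 3 SD, cut at about 4.5% in these data, passing the limit was not always enough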
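Material: Human S1P3 NFAT-BLA reporter CHO cells | Incubation: Overnight plating, 4 h compound 37 °C, 2 h substrate RT | Signal: FRET β-lactamase substrate fluorescence, excitation 405 nm, 460/535 nm emission ratio, background-subtracted | Compound: 4.5 µM final, single dose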
D1 mod: D1 dopamine receptor (human) allosteric modulation; HEK293 D1, CRE-luciferase, dopamine EC30 potentiation; actives deviate in either direction; 5.9% of 58,000 active; P21728; B-score at 10 µM;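 active = luminescence count or its row- and column-corrected plate score outside the 99.7% band of the plate's sample wells, on either side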
M1 ag: agonists of M1 muscarinic receptor. CHO-M1 cells, Fluo-4 calcium fluorescence, agonist mode; active compounds read high. B-score at 10 µM. 3% of 64,000 active;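 active = fluorescence rise, raw or as B-score row- and column-corrected plate score, outside the 99.7% band of its plate's samples, either direction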
M1 antag: blocks the rat M1 muscarinic receptor response to acetylcholine; P08482; CHO-M1 cells, Fluo-4 calcium, ACh EC80 antagonist mode; active compounds read low; B-score at 10 µM; 3.4% of 64,000 active; AID 628;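 active = calcium fluorescence response, raw or row-and-column corrected B-score, differing from the plate sample mean either way at a set confidence level, mostly lower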
Target sequence (P08482 whole entry, looked up): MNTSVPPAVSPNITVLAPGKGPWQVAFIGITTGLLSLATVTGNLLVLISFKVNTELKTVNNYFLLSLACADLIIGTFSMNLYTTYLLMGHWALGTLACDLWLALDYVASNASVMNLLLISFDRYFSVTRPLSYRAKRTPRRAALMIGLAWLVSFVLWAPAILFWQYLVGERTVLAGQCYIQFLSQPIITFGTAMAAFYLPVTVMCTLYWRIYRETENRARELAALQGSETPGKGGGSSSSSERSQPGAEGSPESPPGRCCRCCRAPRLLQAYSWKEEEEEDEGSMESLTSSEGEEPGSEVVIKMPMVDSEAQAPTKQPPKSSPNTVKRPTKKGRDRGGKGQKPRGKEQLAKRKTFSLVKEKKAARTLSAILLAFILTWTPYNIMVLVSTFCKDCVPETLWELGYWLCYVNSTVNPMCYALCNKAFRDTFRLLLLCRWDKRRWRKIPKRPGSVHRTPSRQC
TNAP act DEA: activators of human TNAP at intermediate phosphate acceptor. P05186. activation factor at 20 µM. 64,000 tested, under 10 active. AID 813. purified TNAP, CDP-star luminescence, 100 mM DEA, 30 min; active compounds read high; scale: 0 levamisole-inhibited, 1 vehicle-only enzyme;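 active = activation factor of at least 2 at 20 µM, relative to controls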
S1P1 ag pot: S1P1 (human) agonism or agonism potentiation; activation, % at 9.5 µM; S1P1 CRE-bla cells, forskolin, beta-lactamase FRET, potentiator mode; S1P1 agonist co-added at EC20, 2 nM; 100% = saturating reference agonist, 0% = basal; AID 449; 0.57% of 56,000 active;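 active = activation above a cutoff set at the mean activation of all tested compounds plus 3 SD, cut at about 54% in these data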;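 note: forskolin at 4 µM as EC80 and the EC20 agonist is SEW2871; 100% = SEW2871 at its EC100 plus forskolin at EC80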
M1 ag confirm: rat M1 muscarinic agonism, confirmation; CHO-M1 cells, Fluo-4 calcium fluorescence, agonist mode; actives lie on both sides; fluorescence change (max-min) at 10 µM; 19% of 1,700 active; shares compounds with M1 ag; AID 1488;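 active = fluorescence change differs from the solvent-only DMSO control mean at a set confidence level in both duplicate runs; inconclusive = differs from solvent-only control mean in just one of two runs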;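 note: an EC20 dose of acetylcholine follows compound addition during the same imaging run; raw fluorescence intensity difference in instrument units with no normalization to controls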
M4 agonist ctr: rat M4 muscarinic agonism, M1 counter-screen. 9% of 1,700 active. CHO M4/Gqi5 cells, Fluo-4 calcium fluorescence, agonist mode; actives lie on both sides. shares compounds with M1 ag. fluorescence change (max-min) at 10 µM;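 active = fluorescence change differing from the plate's solvent-only control wells at 99.7% confidence in both duplicates, whether higher or lower; inconclusive = differs from solvent controls in only one of two duplicates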
* marks the source's active call; other numbers are inactive results; ? = inconclusive; · = not tested or not shown.

SMILES	S1P3 agonist	D1 mod	M1 ag	M1 antag	TNAP act DEA	S1P1 ag pot	M1 ag confirm	M4 agonist ctr
COc1cccc(C2C=C(c3ccc(Br)s3)Nc3ncnn32)c1OC (stereo not given)	0	-0.68	18*	-0.96	0.9	3	170*	156*
Cc1cccc(N2CCN(C(=O)CCn3c(=S)[nH]c4cc5c(cc4c3=O)OCO5)CC2C)c1 (stereo not given)	·	0.37	2.5*	-0.17	0.9	·	-6.2	-24
CCn1cc(C(=O)N2CCCC2)c(=O)c2cc(S(=O)(=O)N3CCOCC3)ccc21	0	-0.013	0.0042	0.05	0.9	-21	·	·
COc1ccccc1C(=O)Nc1cc(-c2nn3c(C)nnc3s2)ccc1C	0	1.6	0.72	0.081	1	-21	·	·
CC(C)c1nc(SCC(=O)N2CCOCC2)c2c(=O)n(C)c(=O)n(C)c2n1	-1	-0.072	8.3*	-0.03	1	-6	-23	-32
O=C(O)CCC(=O)Nc1nnc(C(F)(F)F)s1	-2	-0.22	0.023	0.28	0.9	7	·	·
COc1ccc2nc3c(cc2c1)c(NC(=O)C1CCCO1)nn3CC(C)C (stereo not given)	1	-0.0025	4.3*	-0.82	1.2	-19	3.3	-23
CCOC(=O)C1CCN(C(=O)CSc2nnc(-c3ccco3)n2-c2ccccc2)CC1	0	-0.7	-1.1	0.17	0.9	-12	·	·
O=C(Nc1ccc(O)cc1)c1cc2n(n1)C(C(F)(F)F)CC(c1ccco1)N2 (stereo not given)	0	-0.023	-2.3*	0.38	0.9	100*	-10	-52
COc1ccc(Cn2nnnc2C(C(C)C)N(Cc2ccco2)Cc2cccs2)cc1 (stereo not given)	-2	0.83	3.2*	-0.13	1	48	-6.4	?
CCOC(=O)C(C)(C)C(=O)C(C)(C)C(O)c1ccccn1 (stereo not given)	0	0.61	0.038	0.027	1	-6	·	·
Cc1nnc(N2C(=O)c3oc4ccccc4c(=O)c3C2c2ccco2)s1 (stereo not given)	-1	-0.79	3*	-0.25	0.9	-2	?	-44
COc1ccc(-c2nc(NC(=O)CSc3nnc(C)s3)ns2)cc1	-1	0.77	-0.18	0.19	0.9	36	·	·
O=C(NC(Cc1ccccc1)C(=O)NCc1ccccn1)c1ccco1 (stereo not given)	0	-0.012	-0.37	0.96	1	·	·	·
O=C(Cn1nnc(-c2ccncc2)n1)NCCc1ccccc1	0	0.83	-0.023	-0.02	0.9	-1	·	·
CCOC(=O)c1ccc(NC(=O)c2ccc(C)c(S(=O)(=O)N3CCOCC3)c2)cc1	·	-6.6*	16*	-3.1*	0.9	·	11	-27
CCC(C)(C)n1nnnc1CN(Cc1cc2cc(OC)ccc2[nH]c1=O)C1CCCC1	27	·	2.6*	-0.28	0.9	-21	-3.2	-17
c1ccc(NCc2nc(-c3ccccc3)no2)cc1	-1	0.018	0.55	0.41	0.8	3	·	·
CC(=Nc1ccc(O)cc1)c1sc2ccccc2c1O	-1	-0.58	36*	-0.43	0.8	18	7.2	7.9
O=C(CSc1nc(-c2ccco2)cc(C(F)(F)F)n1)NCCCn1ccnc1	-1	0.035	10*	-0.93	0.8	-23	3.4	-2
CC(C)c1nc(N2CCN(C(=O)c3ccco3)CC2)c2c3c(sc2n1)CCCC3	-1	-0.01	-0.0036	-0.56	0.9	-60	·	·
COc1ccc(-n2c(Cc3cccn3C)nnc2SCC(=O)Nc2ccc(C)c(Cl)c2)cc1	-3	-0.87	0.46	0.78	0.9	15	·	·
Cc1cc2ncn(C3CC(=O)N(Cc4ccccc4)C3=O)c2cc1C (stereo not given)	0	-0.39	5.8*	-0.59	0.9	·	?	-18
COc1ccc(-c2noc(CSc3nnc(Cc4ccccc4)n3-c3cccc(C)c3)n2)cc1OC	-1	1.5	0.13	-1.6	0.9	-27	·	·
O=C(c1ccc(COc2c(F)c(F)cc(F)c2F)o1)N1CCN(c2ccc(Cl)cc2)CC1	-1	0.44	0.83	-0.00045	1	40	·	·
SMILES	S1P3 agonist	D1 mod	M1 ag	M1 antag	TNAP act DEA	S1P1 ag pot	M1 ag confirm	M4 agonist ctr
CC(OC(=O)c1ccco1)C(=O)NC1CCCCC1 (stereo not given)	0	-0.78	-0.15	-1.2	0.8	-12	·	·
CCOC(=O)C1CCCN(C(=O)CCC(=O)Nc2ccc3nc(N4CCOCC4)cc(C)c3c2)C1 (stereo not given)	0	0.31	5.4*	-1.3	1	-27	?	-56
Cc1cc(C(=O)N2CCN(c3ncccn3)CC2)c2cc(F)ccc2n1	-1	·	-0.84	-0.089	0.8	4	·	·
Cc1csc(-c2coc3cc(O)cc(C)c3c2=O)n1	-2	0.019	0.63	-1.2	0.9	-15	·	·
O=C(C1CCCN1C(=O)c1cccs1)N1CCN(Cc2ccc3c(c2)OCO3)CC1 (stereo not given)	6	-0.12	1.9	-0.74	1	10	·	·
CCn1c(C(=O)N2CCC(C(=O)NCCCSC3CCCCC3)CC2)cc2sccc21	-1	-1.2	2.5*	0.092	1	14	-19*	-49
COc1ccc(OC)c(NS(=O)(=O)c2ccc(SC)cc2)c1	-1	0.5	0.54	-0.22	1	16	·	·
COc1ccc(-c2cc(C(=O)N3CCOCC3)c3cc(C)ccc3n2)cc1	0	-1.5	4.1*	-0.33	1	·	-9	-33
O=C(Nc1ccc2nc(-c3ccco3)c(-c3ccco3)nc2c1)N1CCCCCC1	-1	-4.5*	30*	-4.6*	0.8	5	362*	?
COc1ccc(CCNc2nc(C)nc3c2oc2ccccc23)cc1OC	·	·	18*	-2.3*	1	·	-0.11	?
CC(C)OCCCn1c(=N)c(C(N)=S)cc2c(=O)n3ccccc3nc21	-3	·	4*	-0.95	0.6	-9	-11	?
O=C(CCCn1c(=S)[nH]c2cc3c(cc2c1=O)OCO3)N1CCN(c2ccccc2)CC1	·	0.029	3.2*	-0.62	0.9	·	?	-60
CC(CN1CCOCC1)C(=O)O (stereo not given)	-2	·	·	·	0.9	-18	·	·
COc1ccc2oc(-c3ccccc3)c(C(=O)N3CCOCC3)c2c1	0	1.8	4*	-0.00046	0.9	11	-24	-32
COc1ccc(CCn2c(-c3ccco3)nc3nc4ccccc4nc32)cc1	0	0.75	3.5*	-0.0081	0.8	-9	-7.1	-12
COc1ccc(CNC(=O)C2CCCN(S(=O)(=O)c3c(C)nn(C)c3C)C2)cc1 (stereo not given)	1	-0.34	0.063	0.5	0.9	-11	·	·
O=S(=O)(Nc1nc2ccccc2nc1Nc1ccc2c(c1)OCCO2)c1cccs1	0	-1.3	0.022	0.0058	0.9	4	·	·
